The subject of one assay is A549. The experiment in a line: Cytotoxicity against human A549 cells after 72 hrs by CCK8 assay. In kind it is functional, cell-based. To be noted: A549, 72 h. The method in brief: (§1)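 Cells seeded in 96-well plates and left overnight at 37 °C in humidified 5% CO2. Serial dilutions of the compounds added, then 72 h further incubation. CCK-8 reagent added for the last 4 h and absorbance read at 450 nm.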

The subject of another assay is HL-60. In words: Cytotoxicity against human HL60 cells after 72 hrs by CCK8 assay. In kind it is functional, cell-based. To be noted: HL-60, 72 h. The procedure, abridged:
as §1
Background: Tetrazolium assays rely on reduction of a dye to a coloured formazan, in cell work by metabolically active cells.

Some results are limits rather than exact numbers.

One may read the IC50 as the midpoint of a concentration-inhibition curve. A low value points to higher potency. For `C=C1C(=O)O[C@H]2[C@@H]1[C@H](OC(=O)CC(C)C)C(=O)[C@H](C)C[C@H]1O[C@@H]1[C@](C)(O)[C@@H]2OC(=O)C(C)C`, the IC50 in the assay with A549 is more than 10 µM; with HL-60, 2.8 µM.
The corresponding values for `C=C1C(=O)O[C@H]2[C@@H]1[C@@H](OC(=O)CC(C)C)[C@@]1(O)O[C@H](CC[C@H]1C)[C@](C)(O)[C@@H]2OC(=O)C(C)C` are 10.3 µM and 6.2 µM.
As for `C=C1C(=O)O[C@H]2[C@@H]1[C@@H](OC(=O)CC(C)C)[C@@]1(O)O[C@H](CC[C@H]1C)[C@](C)(O)[C@@H]2OC(=O)C(C)CC` (stereo not given in full), the figures for the IC50 in the assay with A549 and with HL-60 were 6.7 µM and 5.6 µM, respectively.
Consider `C=C1C(=O)O[C@@H]2[C@@H]1[C@H](O)[C@@H](OC(=O)C(C)C)[C@@H](C)CCC(=O)[C@](C)(O)[C@H]2OC(=O)C(C)C`, for which the results for the IC50 in the assay with A549 and with HL-60 were 4 µM and 5.9 µM, respectively.
Take `C=C1C(=O)O[C@H]2[C@H]1[C@H](OC(=O)C(C)C)C(=O)[C@H](C)CCC[C@](C)(O)[C@@H]2OC(=O)C(C)C`: the IC50 with A549 was determined as 5.2 µM; in the assay with HL-60, 5 µM.
On to `C=C1C(=O)O[C@H]2[C@H]1[C@H](OC(=O)/C(C)=C\C)C(=O)[C@H](C)CCC[C@](C)(O)[C@@H]2OC(=O)C(C)C`, for which the IC50 is 4.7 µM in the assay with A549 and 3 µM in the assay with HL-60.
In the same order, the values of `C=C1C(=O)O[C@H]2[C@H]1[C@@H](O)[C@H](OC(=O)CC(C)C)[C@H](C)CCC(=O)[C@](C)(O)[C@@H]2OC(=O)C(C)C` (relative stereo) are 6.2 µM and 5.5 µM.
For `COc1cccc2c1C(=O)c1c(O)c3c(c(O)c1C2=O)C[C@@](O)(C(=O)CO)C[C@@H]3O[C@H]1C[C@H](N)[C@H](O)[C@H](C)O1` [DOXORUBICIN], the half-inhibitory concentration (IC50) in the assay with A549 is 0.4 µM. In other words, the sub-micromolar range.

The values are drawn from ChEMBL document CHEMBL4480450, “Cytotoxic Germacrane-Type Sesquiterpene Lactones from the Whole Plant of Carpesium lipskyi” (J Nat Prod, 2019).
